# Data from ChEMBL document CHEMBL4130552, “Design, synthesis and biological evaluation of novel benzimidazole amidines as potent multi-target inhibitors for the treatment of non-small cell lung cancer” (Eur J Med Chem, 2018).
# Activity calls are given as the source filed them. No cut-off for these calls is given here.
# Assays:
# [1] = tested on: A549; test: Antiproliferative activity against human A549 cells after 72 hrs by MTT assay; assay type: functional, cell-based; conditions: A549, 72 h
# Outline: (§1)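 Cells seeded at 5000/well on day 0 in medium with 10% FBS, 2 mM L-glutamine, penicillin/streptomycin, 37 °C, 5% CO2. Compounds added at five 10-fold dilutions with DMSO ≤0.1%, then 72 h exposure. MTT absorbance converted to percentage growth versus untreated wells. IC50 by linear regression between bracketing concentrations. Quadruplicate points, three independent experiments.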
# [2] = tested on: SW-620; test: Antiproliferative activity against human SW620 cells after 72 hrs by MTT assay; assay type: functional, cell-based; conditions: SW-620, 72 h; outline: as §1
# [3] = tested on: CFPAC-1; test: Antiproliferative activity against human CFPAC-1 cells after 72 hrs by MTT assay; assay type: functional, cell-based; conditions: CFPAC-1, 72 h; outline: as §1
# [4] = tested on: WI-38; test: Antiproliferative activity against human WI38 cells after 72 hrs by MTT assay; assay type: cell-based; conditions: WI-38, 72 h; outline: as §1
# [5] = tested on: HeLa; test: Antiproliferative activity against human HeLa cells after 72 hrs by MTT assay; assay type: functional, cell-based; outline: as §1
# [6] = biological target: MAP kinase p38 (Homo sapiens, UniProt O15264+Q15759+Q16539+P53778); test: Inhibition of p38 phosphorylation at Thr180/Tyr182 residues in human A549 cells at 2 times antiproliferative IC50 after 48 hrs by Western blot method; assay type: cell-based
# Outline: (§2)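 Lysis in RIPA buffer (20 mM Tris-HCl pH 7.5, 150 mM NaCl, EDTA, EGTA, 1% NP-40, 1% deoxycholate, protease inhibitors). Blocking 1 h in 4% BSA/TBST, primary antibody overnight at 4 °C, HRP secondary 1 h, chemiluminescence. Densitometry normalised to alpha-tubulin; two independent experiments.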
# [7] = biological target: Cellular tumor antigen p53 (Homo sapiens) (UniProt P04637); test: Inhibition of p53 phosphorylation at Ser-15 residue in human A549 cells at 2 times antiproliferative IC50 after 48 hrs by Western blot method; assay type: cell-based; outline: as §2
# [8] = tested on: A549; test: Induction of apoptosis in human A549 cells assessed as viable cells at 2 times antiproliferative IC50 after 48 hrs by Annexin V-FITC/propidium iodide staining based fluorescence microscopic method (reference value: 99.48%); assay type: functional
# [9] = tested on: A549; test: Downregulation of PDE5 protein expression in human A549 cells at 2 times antiproliferative IC50 after 48 hrs by Western blot method; assay type: functional, cell-based; outline: as §2
# [10] = tested on: A549; test: Induction of apoptosis in human A549 cells assessed as early apoptotic cells at 2 times antiproliferative IC50 after 48 hrs by Annexin V-FITC/propidium iodide staining based fluorescence microscopic method (reference value: 0.52%); assay type: functional
# [11] = tested on: A549; test: Induction of apoptosis in human A549 cells assessed as late apoptotic cells at 2 times antiproliferative IC50 after 48 hrs by Annexin V-FITC/propidium iodide staining based fluorescence microscopic method (reference value: 0%); assay type: functional
# [12] = tested on: A549; test: Downregulation of CDK9/CyclinT1 protein expression in human A549 cells at 2 times antiproliferative IC50 after 48 hrs by Western blot method; assay type: functional, cell-based; outline: as §2
# [13] = tested on: A549; test: Downregulation of TGM2 protein expression in human A549 cells at 2 times antiproliferative IC50 after 48 hrs by Western blot method; assay type: functional, cell-based; outline: as §2
# [14] = tested on: A549; test: Induction of apoptosis in human A549 cells assessed as necrotic cells at 2 times antiproliferative IC50 after 48 hrs by Annexin V-FITC/propidium iodide staining based fluorescence microscopic method (reference value: 0%); assay type: functional
# [15] = Selectivity ratio of IC50 for human CFPAC-1 cells to IC50 for human SW620 cells; assay type: functional
# [16] = Selectivity ratio of IC50 for human A549 cells to IC50 for human SW620 cells; assay type: functional
# [17] = Selectivity ratio of IC50 for human HeLa cells to IC50 for human SW620 cells; assay type: functional
# Sequence of Cellular tumor antigen p53 (Homo sapiens) (P04637 whole entry, looked up): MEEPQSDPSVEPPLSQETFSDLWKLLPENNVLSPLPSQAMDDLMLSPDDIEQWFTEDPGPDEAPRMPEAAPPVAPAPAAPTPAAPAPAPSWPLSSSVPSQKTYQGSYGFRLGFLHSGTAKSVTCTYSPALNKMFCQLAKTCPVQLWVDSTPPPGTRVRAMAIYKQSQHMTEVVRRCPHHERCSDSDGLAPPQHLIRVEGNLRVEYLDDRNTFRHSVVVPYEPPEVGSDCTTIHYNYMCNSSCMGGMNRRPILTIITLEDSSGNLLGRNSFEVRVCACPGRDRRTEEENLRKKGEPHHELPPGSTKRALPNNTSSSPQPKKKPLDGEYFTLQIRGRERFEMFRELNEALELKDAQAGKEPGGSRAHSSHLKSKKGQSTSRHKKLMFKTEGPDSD
structure (smiles),measurement,setting,value
FC(F)(F)c1ccc(-n2cc(COc3ccc(-c4nc5cc(C6=NCCN6)ccc5[nH]4)cc3)nn2)cc1,IC50,[1],0.59 µM
same,IC50,[2],6.35 µM
same,IC50,[3],0.65 µM
same,IC50,[4],0.69 µM
same,IC50,[5],2.69 µM
Clc1ccc(-n2cc(-c3nc4cc(C5=NCCN5)ccc4[nH]3)nn2)cc1,IC50,[1],3.86 µM
same,IC50,[2],1.67 µM
same,IC50,[3],0.83 µM
same,IC50,[4],2.72 µM
same,IC50,[5],0.69 µM
N=C(N)c1ccc2[nH]c(-c3ccc(OCc4cn(-c5ccc(I)cc5)nn4)cc3)nc2c1,IC50,[1],0.45 µM
same,IC50,[2],0.95 µM
same,IC50,[3],21.5 µM
same,IC50,[4],0.62 µM
same,IC50,[5],6.45 µM
CC(C)NC(=N)c1ccc2[nH]c(-c3ccc(OCc4cn(-c5ccc(Cl)cc5)nn4)cc3)nc2c1.Cl,IC50,[1],0.05 µM
same,inhibition,[6],Active
same,inhibition,[7],Active
same,Activity,[8],28.89%
same,Activity,[9],inactive
same,IC50,[2],48.7 µM
same,IC50,[3],> 100 µM
same,Activity,[10],28.33%
same,Activity,[11],40%
same,Activity,[12],inactive
same,Activity,[13],inactive
same,IC50,[4],8.04 µM
same,IC50,[5],17.5 µM
same,Activity,[14],2.78%
N=C(N)c1ccc2[nH]c(-c3ccc(OCc4cn(-c5ccc(C(F)(F)F)cc5)nn4)cc3)nc2c1,IC50,[1],0.84 µM
same,IC50,[2],0.36 µM
same,IC50,[3],2.09 µM
same,IC50,[4],0.52 µM
same,IC50,[5],0.32 µM
Cl.Clc1ccc(Cn2cc(COc3ccc(-c4nc5cc(C6=NCCN6)ccc5[nH]4)cc3)nn2)cc1,IC50,[1],9.34 µM
same,IC50,[2],0.05 µM
same,IC50,[3],6.82 µM
same,Ratio IC50,[15],>100
same,Ratio IC50,[16],>100
same,Ratio IC50,[17],>100
same,IC50,[4],5.77 µM
same,IC50,[5],5.06 µM
Fc1ccc(-n2cc(COc3ccc(-c4nc5cc(C6=NCCN6)ccc5[nH]4)cc3)nn2)cc1,IC50,[1],> 100 µM
same,IC50,[2],2.31 µM
same,IC50,[3],> 100 µM
same,IC50,[4],0.09 µM
same,IC50,[5],0.98 µM
N=C(N)c1ccc2[nH]c(-c3ccc(OCc4cn(-c5ccc(Cl)cc5)nn4)cc3)nc2c1,IC50,[1],0.05 µM
same,IC50,[2],7.57 µM
same,IC50,[3],18.5 µM
same,IC50,[4],5.03 µM
same,IC50,[5],0.8 µM
c1ccc(-n2cc(COc3ccc(-c4nc5cc(C6=NCCN6)ccc5[nH]4)cc3)nn2)cc1,IC50,[1],49.7 µM
same,IC50,[2],29.6 µM
same,IC50,[3],26.2 µM
same,IC50,[4],0.1 µM
same,IC50,[5],7.78 µM
Clc1ccc(-n2cc(COc3ccc(-c4nc5cc(C6=NCCN6)ccc5[nH]4)cc3)nn2)cc1,IC50,[1],0.06 µM
same,IC50,[2],3.65 µM
same,IC50,[3],16.9 µM
same,IC50,[4],2.24 µM
same,IC50,[5],0.22 µM
CC(C)NC(=N)c1ccc2[nH]c(-c3ccc(OCc4cn(Cc5ccc(Cl)cc5)nn4)cc3)nc2c1,IC50,[1],4.98 µM
same,IC50,[2],36.5 µM
same,IC50,[3],> 100 µM
same,IC50,[4],0.7 µM
same,IC50,[5],> 100 µM
CC(C)NC(=N)c1ccc2[nH]c(-c3ccc(OCc4cn(Cc5ccccc5)nn4)cc3)nc2c1,IC50,[1],6.18 µM
same,IC50,[2],58.6 µM
same,IC50,[3],> 100 µM
same,IC50,[4],65.4 µM
same,IC50,[5],8.8 µM
O=c1[nH]cc(F)c(=O)[nH]1 [FLUOROURACIL],IC50,[1],2.8 µM
Clc1ccc(-n2cc(COc3ccc(-c4nc5ccc(Cl)cc5[nH]4)cc3)nn2)cc1,IC50,[1],2.91 µM
same,IC50,[2],4.28 µM
same,IC50,[3],3.74 µM
same,IC50,[4],1.52 µM
same,IC50,[5],3.54 µM
